# Test results: ChEMBL document CHEMBL1145545, “Discovery of a novel A2B adenosine receptor antagonist as a clinical candidate for chronic inflammatory airway diseases” (J Med Chem, 2008)
# What was measured:
# [1] = species on record: Homo sapiens; assay: Selectivity for human recombinant adenosine A2B receptor over human recombinant adenosine A1 receptor
# [2] = target: T1, Adenosine receptor A2b (Homo sapiens, UniProt P29275); assay: Displacement of [3H]ZM-241385 from human recombinant adenosine A2B receptor expressed in HEK293 cells; format: cell-based
# T1 sequence (P29275 whole entry): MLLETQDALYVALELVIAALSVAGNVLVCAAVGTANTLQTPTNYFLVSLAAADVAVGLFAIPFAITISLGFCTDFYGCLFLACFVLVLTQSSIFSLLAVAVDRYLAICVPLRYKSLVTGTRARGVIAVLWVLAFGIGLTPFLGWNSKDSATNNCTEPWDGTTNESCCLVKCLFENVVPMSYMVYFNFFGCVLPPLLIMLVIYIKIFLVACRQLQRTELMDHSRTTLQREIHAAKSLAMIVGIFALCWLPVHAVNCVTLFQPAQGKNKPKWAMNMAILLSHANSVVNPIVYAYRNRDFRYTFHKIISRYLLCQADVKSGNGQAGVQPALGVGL
# Outline: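 Membranes from HEK293 cells stably expressing human A2B receptor; competition with 10 nM radioligand, 50 µg membrane protein, in 50 mM Tris/1 mM EDTA with 1 U/mL adenosine deaminase, 25 °C for 90 min with gentle agitation; filtration, four ice-cold Tris/MgCl2 washes. Nonspecific binding defined with 10 µM unlabelled ligand; Ki calculated.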
# [3] = target: T2, Adenosine receptor A1 (Homo sapiens, UniProt P30542); assay: Displacement of [3H]CPX from human recombinant adenosine A1 receptor expressed in CHO cells; format: cell-based
# T2 sequence (P30542 whole entry): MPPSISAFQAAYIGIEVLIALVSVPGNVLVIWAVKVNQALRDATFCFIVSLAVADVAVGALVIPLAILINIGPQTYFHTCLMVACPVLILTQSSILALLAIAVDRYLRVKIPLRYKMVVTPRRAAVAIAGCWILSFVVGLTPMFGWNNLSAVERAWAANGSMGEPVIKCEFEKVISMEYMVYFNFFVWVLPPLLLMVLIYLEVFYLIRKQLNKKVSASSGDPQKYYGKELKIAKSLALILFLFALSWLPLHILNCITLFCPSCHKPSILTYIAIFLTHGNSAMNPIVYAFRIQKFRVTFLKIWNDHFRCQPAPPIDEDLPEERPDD
# Outline: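 CHO cell membranes stably expressing human A1 receptor; 0.5 nM [3H]CPX competed with test compound in 50 mM Tris/1 mM EDTA plus 1 U/mL adenosine deaminase, 25 °C, 90 min, gentle agitation; filtration and four ice-cold Tris/MgCl2 washes. Nonspecific binding defined with 1 µM CPX; Ki values derived.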
# [4] = target: Adenosine receptor A2a (Homo sapiens, UniProt P29274); assay: Displacement of [3H]ZM-241385 from human recombinant adenosine A2A receptor expressed in HEK293 cells; format: cell-based
# Outline: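 Membranes from HEK293 cells stably expressing human A2A receptor; 2 nM radioligand competed in 50 mM Tris/1 mM EDTA with 1 U/mL adenosine deaminase for 90 min at 25 °C with agitation; filtration, four ice-cold Tris/MgCl2 washes. Nonspecific binding defined with 1 µM unlabelled ligand; Ki computed.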
# [5] = target: T3, Adenosine receptor A3 (Homo sapiens, UniProt P0DMS8); assay: Displacement of [125I]ABMECA from human recombinant adenosine A3 receptor expressed in CHO cells; format: cell-based
# T3 sequence (P0DMS8 whole entry): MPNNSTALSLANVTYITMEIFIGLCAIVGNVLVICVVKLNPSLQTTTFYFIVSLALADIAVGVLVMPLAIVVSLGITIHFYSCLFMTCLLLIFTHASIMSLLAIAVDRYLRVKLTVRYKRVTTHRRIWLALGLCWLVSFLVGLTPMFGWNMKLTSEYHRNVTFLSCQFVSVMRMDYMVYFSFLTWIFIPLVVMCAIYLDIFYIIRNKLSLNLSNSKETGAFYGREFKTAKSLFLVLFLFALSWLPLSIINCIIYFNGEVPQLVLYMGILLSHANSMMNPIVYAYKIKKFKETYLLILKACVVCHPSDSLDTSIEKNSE
# Outline: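 Human A3 receptor stably expressed in CHO cells; membranes incubated with 0.1 nM 125I-AB-MECA and test compound in 50 mM Tris, 1 mM EDTA, 10 mM MgCl2 plus 1 U/mL adenosine deaminase, 25 °C, 90 min; filtration, four ice-cold washes. Nonspecific binding defined with 1 µM IB-MECA; Ki determined.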
# [6] = species on record: Homo sapiens; assay: Selectivity for human recombinant adenosine A2B receptor over human recombinant adenosine A2A receptor
# [7] = species on record: Homo sapiens; assay: Selectivity for human recombinant adenosine A2B receptor over human recombinant adenosine A3 receptor
# Chain of Adenosine receptor A2a (P29274 whole entry): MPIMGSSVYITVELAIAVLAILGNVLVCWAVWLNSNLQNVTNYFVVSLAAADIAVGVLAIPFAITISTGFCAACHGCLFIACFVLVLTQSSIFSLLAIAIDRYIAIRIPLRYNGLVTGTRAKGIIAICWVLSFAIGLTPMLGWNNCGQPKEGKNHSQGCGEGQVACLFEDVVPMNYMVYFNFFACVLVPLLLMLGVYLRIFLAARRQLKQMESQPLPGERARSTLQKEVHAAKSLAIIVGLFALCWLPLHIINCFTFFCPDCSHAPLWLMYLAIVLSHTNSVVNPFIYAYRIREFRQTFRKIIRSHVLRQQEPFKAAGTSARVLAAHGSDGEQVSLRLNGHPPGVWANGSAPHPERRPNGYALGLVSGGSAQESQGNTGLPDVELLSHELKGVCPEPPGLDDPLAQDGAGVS
Structure (SMILES),Ratio Ki [1],Ki [2] [nM],Ki [3] [nM],Ki [4] [nM],Ki [5] [nM],Ratio Ki [6],Ratio Ki [7]
CCCn1c(=O)c2[nH]c(-c3cnn(Cc4cccc(F)c4)c3)nc2n(C)c1=O,22,13,290,139,95,10,7
CCCn1c(=O)c2[nH]c(-c3cnn(Cc4ccccc4)c3)nc2n(C)c1=O,30,19,582,125,,6,
CCCn1c(=O)c2[nH]c(-c3cnn(Cc4ccc[n+]([O-])c4)c3)nc2n(CC)c1=O,2,506,1120,1950,,4,
CCn1c(=O)n(CC(C)C)c(=O)c2[nH]c(-c3cnn(Cc4cccc(F)c4)c3)nc21,47,31,1480,3850,324,124,10
CCn1c(=O)n(CC(C)C)c(=O)c2[nH]c(-c3cn[nH]c3)nc21,2,141,348,1220,,9,
Cn1c(=O)n(CC2CC2)c(=O)c2[nH]c(-c3cnn(Cc4cccc(F)c4)c3)nc21,26,7,185,73,35,10,5
CCn1c(=O)n(CC2CC2)c(=O)c2[nH]c(-c3cn[nH]c3)nc21,2,38,76,234,,6,
CCCn1c(=O)c2[nH]c(-c3cnn(Cc4cccc(F)c4)c3)nc2n(CC)c1=O,34,35,1200,2500,950,71,27
CCCn1c(=O)c2[nH]c(-c3cnn(Cc4ccccc4)c3)nc2n(CC)c1=O,9,31,275,261,,8,
CCCn1c(=O)c2[nH]c(-c3cnn(Cc4ccc(C)nc4)c3)nc2n(CC)c1=O,33,45,1520,670,290,15,6
CCn1c(=O)n(CC(C)C)c(=O)c2[nH]c(-c3cnn(Cc4ccc(C(F)(F)F)nc4)c3)nc21,180,20,3590,5410,350,270,17

# Second part, the molecule after the results:
Ratio Ki [1],Ki [2] [nM],Ki [3] [nM],Ki [4] [nM],Ki [5] [nM],Ratio Ki [6],Ratio Ki [7],Structure (SMILES)
76,,,,,58,91,CCn1c(=O)c2nc(-c3cnn(Cc4cccc(F)c4)c3)[nH]c2n(CC)c1=O
44,,,,,34,34,CCn1c(=O)c2nc(-c3cnn(Cc4cccc(C(F)(F)F)c4)c3)[nH]c2n(CC)c1=O
992,,,,,686,100,Cn1c(=O)c2nc(-c3cnn(Cc4cccc(C(F)(F)F)c4)c3)[nH]c2n(C)c1=O
45,6,274,234,262,39,43,CCn1c(=O)c2[nH]c(-c3cnn(Cc4cccc(C(F)(F)F)c4)c3)nc2n(C)c1=O
10,22,218,272,326,12,15,CCn1c(=O)n(CC2CC2)c(=O)c2[nH]c(-c3cnn(Cc4cccc(C(F)(F)F)c4)c3)nc21
17,,,,,7,,Cn1c(=O)c2[nH]c(-c3cnn(Cc4cccc(F)c4)c3)nc2n(C)c1=O
